Laboratory results taken from ChEMBL document CHEMBL5543129, “Peptide Inhibitor Targeting the Extraterminal Domain in BRD4 Potently Suppresses Breast Cancer Both In Vitro and In Vivo” (J Med Chem, 2024).
Active and inactive are the calls of the source. No cut-off for these calls is given here. Square brackets hold non-standard residues; d marks the D form. Peptide text beside a SMILES is read from it. Hyp = O=C(O)[C@@H]1C[C@@H](O)CN1; Ahx = NCCCCCC(=O)O

What was measured:
MDA-MB-231 [1] = experiment: Inhibition of colony formation in human MDA-MB-231 cells at 10 uM incubated for 2 weeks by crystal violet staining based assay; format: functional, cell-based
In short: (§1)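 Cells are seeded at 1 × 10^3/well and treated with peptide (10 μM) for 2 weeks, alone or with JQ1 5 μM, iJMJD6 10 μM, ICI 2.5 μM, or tamoxifen 3 μM (tamoxifen-resistant lines). Colonies are stained with crystal violet, dissolved in 10% acetic acid, and read at 590 nm. Three biological repeats.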

Mus musculus [2] = experiment: Downregulation of c-Myc mRNA expression in BALB/c mouse tumor xenografted with human MCF7 cells at 25 mg/kg, ip administered every 2 days by RT-qPCR analysis; format: functional, organism-based
In short: (§2)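 Female BALB/c nude mice (4–6 weeks) implanted subcutaneously with 5 × 10^6 cells in PBS. For MCF7 grafts, estrogen (E2, 10–2 M) is brushed on every 2 days. Treatment starts at ~50 mm3 after randomization, with peptide in normal saline ip every 2 days. Tumour mRNA is measured by RT-qPCR.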

[3] = Downregulation of CCND1 protein expression in human MDA-MB-231 cells assessed as fold change in remaining CCND1 level at 10 uM incubated for 24 hrs by immunoblotting analysis (reference value: 1); format: functional
In short: (§3)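 Cells treated with peptide (10 μM) for 24 h. Lysates in Tris/NaCl/EDTA/1% Triton X-100, run on 10% SDS-PAGE and immunoblotted with ECL detection. β-actin as loading control. Three repeats, quantified against untreated cells.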

MDA-MB-231 [4] = experiment: Antitumor activity against human MDA-MB-231 cells xenografted in BALB/c nude mouse assessed as reduction in tumor weight at 12.5 mg/kg, ip administered every 2 days in presence of 50 mg/kg JQ1; format: functional, organism-based
In short: (§4)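 Female BALB/c nude mice given 5 × 10^6 cells sc (MCF7 mice with E2 10^-2 M every 2 days), randomised at ~50 mm3. Peptide 12.5 mg/kg ip (saline) every 2 days, plus JQ1 50 mg/kg ip (DMSO/10% HPBCD 1:10) every 2 days or iJMJD6 12.5 mg/kg ip (DMSO/PBS 1:20). Caliper volume every 2 days; tumours weighed at the end.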

MCF7 [5] = experiment: Antiproliferative activity against human MCF7 cells at 10 uM incubated for 1 week in presence of fulvestrant by CellTiter 96 Aqueous One Solution based assay; format: functional, cell-based; conditions: time 1.0 weeks
In short: (§5)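 Cells seeded at 2 × 10^3/well and treated with peptide (10 μM) alone or combined with JQ1 (5 μM), iJMJD6 (10 μM) or ICI (2.5 μM), as the line states. Viability read by MTS reagent, 1 h at 37 °C, A490. Three biological repeats.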

T47D = experiment: Inhibition of colony formation in human T47D cells at 10 uM incubated for 2 weeks in presence of JMJD6 inhibitor by crystal violet staining based assay; format: functional, cell-based; in short: as §1
[6] = Downregulation of JMJD6 protein expression in BALB/c mouse tumor xenografted with human MCF7 cells assessed as fold change in remaining JMJD6 level at 25 mg/kg, ip administered every 2 days by immunoblotting analysis; format: functional
In short: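 Tumours taken from xenograft mice dosed with peptide at 25 mg/kg ip every 2 days. […] Three repeats.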

Mus musculus [7] = experiment: Downregulation of c-Myc mRNA expression in BALB/c mouse tumor xenografted with human MDA-MB-231 cells at 25 mg/kg, ip administered every 2 days by RT-qPCR analysis; format: functional, organism-based; in short: as §2
MDA-MB-231 [8] = experiment: Antiproliferative activity against human MDA-MB-231 cells at 10 uM incubated for 1 week in presence of 5 uM JQ1 by CellTiter 96 Aqueous One Solution based assay; format: functional, cell-based; conditions: time 1.0 weeks; in short: as §5
[9] = Toxicity in BALB/c mouse xenografted with human […] cells assessed as change body weight at 12.5 mg/kg, ip administered every 2 days in presence of 50 mg/kg JQ1; format: organism-based; conditions: in vivo, 48 h
In short: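 Female BALB/c nude mice (4–6 weeks) carried sc MDA-MB-231 xenografts (5 × 10^6 cells) and were randomized at about 50 mm3. Peptide (12.5 mg/kg ip in saline) and JQ1 (50 mg/kg ip, DMSO/10% HPBCD 1:10) were given every 2 days, alone or combined. Body weight was recorded, and heart, liver, spleen, lung and kidney morphology and weight were assessed.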

[10] = Toxicity in BALB/c mouse xenografted with human MCF7 cells assessed as change in spleen at 12.5 mg/kg, ip administered every 2 days in presence of 12.5 mg/kg JMJD6 inhibitor; format: organism-based; conditions: in vivo, 48 h
In short: (§6)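 Female BALB/c nude mice carried MCF7 xenografts (5 × 10^6 cells sc, E2 10–2 M brushed every 2 days) and were randomized at about 50 mm3. Peptide was given at 12.5 mg/kg ip every 2 days, and iJMJD6 (DMSO/PBS 1:20) at 12.5 mg/kg ip every other day, alone or combined. Body and organ weights were recorded.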

[11] = Downregulation of CCND1 protein expression in human MCF7 cells assessed as fold change in remaining CCND1 level at 10 uM incubated for 24 hrs by immunoblotting analysis (reference value: 1); format: functional; in short: as §3
MCF7 [12] = experiment: Antitumor activity against human MCF7 cells xenografted in BALB/c nude mouse assessed as reduction in tumor weight at 12.5 mg/kg, ip administered every 2 days in presence of 50 mg/kg JQ1; format: functional, organism-based; in short: as §4
MCF7 [13] = experiment: Antitumor activity against human MCF7 cells xenografted in BALB/c nude mouse assessed as reduction in tumor volume at 12.5 mg/kg, ip administered every 2 days in presence of 50 mg/kg JQ1; format: functional, organism-based; in short: as §4
MCF7 [14] = experiment: Downregulation of CCND1 gene expression in human MCF7 cells at 10 uM incubated for 6 hrs by RT-qPCR analysis; format: functional, cell-based
In short: (§7)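 Cells treated with peptide (10 μM) for 6 h; c-Myc, N-myc and CCND1 mRNA measured by RT-qPCR. Three biological repeats.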

[15] = Toxicity in BALB/c mouse xenografted with human MCF7 cells assessed as change in lung morphology at 12.5 mg/kg, ip administered every 2 days in presence of 50 mg/kg JQ1; format: organism-based; conditions: in vivo, 48 h
[16] = Toxicity in BALB/c mouse xenografted with human MCF7 cells assessed as change in spleen weight at 12.5 mg/kg, ip administered every 2 days in presence of 50 mg/kg JQ1; format: organism-based; conditions: in vivo, 48 h
MCF7 [17] = experiment: Downregulation of […] gene expression in human MCF7 cells at 10 uM incubated for 6 hrs by RT-qPCR analysis; format: functional, cell-based; in short: as §7
MCF7 [18] = experiment: Antitumor activity against human MCF7 cells xenografted in BALB/c nude mouse assessed as reduction in tumor volume at 12.5 mg/kg, ip administered every 2 days in presence of 2.5 mg/kg fulvestrant; format: functional, organism-based
In short: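 MCF7 xenografts in female BALB/c nude mice on E2 (10^-2 M, every 2 days), randomised at ~50 mm3. Peptide 12.5 mg/kg ip every 2 days with fulvestrant 2.5 mg/kg sc (DMSO/corn oil 1:10) every 6 days. Caliper volume (1/2 × L × W²); tumours weighed at the end.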

[19] = Toxicity in BALB/c mouse xenografted with human MCF7 cells assessed as change in kidney at 12.5 mg/kg, ip administered every 2 days in presence of 12.5 mg/kg JMJD6 inhibitor; format: organism-based; conditions: in vivo, 48 h; in short: as §6

## H-YGRKKRRQRRRRNQKFKCGE-OH
MDA-MB-231 [1]
  inhibition: Active
Mus musculus [2]
  Activity: Active
[3]
  fold change (FC): 0.67
MDA-MB-231 [4]
  Activity: Active
MCF7 [5]
  Activity: Active
T47D
  inhibition: Active
[6]
  fold change (FC): 0.71
Mus musculus [7]
  Activity: Active
MDA-MB-231 [8]
  Activity: Active
[9]
  Activity: Non-Toxic
[10]
  Activity: Non-Toxic
[11]
  fold change (FC): 0.68
MCF7 [12]
  Activity: Active
MCF7 [13]
  Activity: Active
MCF7 [14]
  Activity: Active
[15]
  Activity: Non-Toxic
[16]
  Activity: Non-Toxic
MCF7 [17]
  Activity: Active
MCF7 [18]
  Activity: Active
[19]
  Activity: Non-Toxic

## CC[C@H](C)[C@H](NC(=O)[C@H](Cc1ccc(O)cc1)NC(=O)[C@@H]1C[C@@H](O)CN1C(=O)[C@H](C)NC(=O)[C@@H](NC(=O)CCCCCNC(=O)[C@H](CCC(=O)O)NC(=O)CNC(=O)[C@H](CS)NC(=O)[C@H](CCCCN)NC(=O)[C@H](Cc1ccccc1)NC(=O)[C@H](CCCCN)NC(=O)[C@H](CCC(N)=O)NC(=O)[C@H](CC(N)=O)NC(=O)[C@H](CCCNC(=N)N)NC(=O)[C@H](CCCNC(=N)N)NC(=O)[C@H](CCCNC(=N)N)NC(=O)[C@H](CCCNC(=N)N)NC(=O)[C@H](CCC(N)=O)NC(=O)[C@H](CCCNC(=N)N)NC(=O)[C@H](CCCNC(=N)N)NC(=O)[C@H](CCCCN)NC(=O)[C@H](CCCCN)NC(=O)[C@H](CCCNC(=N)N)NC(=O)CNC(=O)[C@@H](N)Cc1ccc(O)cc1)[C@@H](C)CC)C(=O)O (H-YGRKKRRQRRRRNQKFKCGE[Ahx]IA[Hyp]YI-OH)
MDA-MB-231 [1]
  inhibition: Active
Mus musculus [2]
  Activity: Active
[3]
  fold change (FC): 0.62
MDA-MB-231 [4]
  Activity: Active
MCF7 [5]
  Activity: Active
T47D
  inhibition: Active
[6]
  fold change (FC): 0.4
Mus musculus [7]
  Activity: Active
MDA-MB-231 [8]
  Activity: Active
[9]
  Activity: Non-Toxic
[10]
  Activity: Non-Toxic
[11]
  fold change (FC): 0.58
MCF7 [12]
  Activity: Active
MCF7 [13]
  Activity: Active
MCF7 [14]
  Activity: Active
[15]
  Activity: Non-Toxic
[16]
  Activity: Non-Toxic
MCF7 [17]
  Activity: Active
MCF7 [18]
  Activity: Active
[19]
  Activity: Non-Toxic
